Results gathered from unrelated publications.
Compare with care: the assays were run in different laboratories.
Target: Serine/threonine-protein kinase Chk1 (CHEK1, Homo sapiens, UniProt O14757)
Sequence (O14757 1-476, as in one of the studies): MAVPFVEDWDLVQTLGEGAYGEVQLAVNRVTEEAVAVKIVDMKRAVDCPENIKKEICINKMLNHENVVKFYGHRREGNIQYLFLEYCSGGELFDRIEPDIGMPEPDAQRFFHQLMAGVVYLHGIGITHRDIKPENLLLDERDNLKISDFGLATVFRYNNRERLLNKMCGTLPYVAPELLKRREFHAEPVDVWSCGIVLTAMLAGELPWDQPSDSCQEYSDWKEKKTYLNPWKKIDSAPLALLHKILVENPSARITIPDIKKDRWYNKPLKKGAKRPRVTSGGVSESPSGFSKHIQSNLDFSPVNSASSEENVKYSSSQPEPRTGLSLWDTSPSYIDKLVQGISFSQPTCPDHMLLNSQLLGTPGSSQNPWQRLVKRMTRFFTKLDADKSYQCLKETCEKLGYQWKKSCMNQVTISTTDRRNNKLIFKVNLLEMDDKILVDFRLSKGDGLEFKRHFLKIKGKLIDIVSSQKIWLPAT

`C1=C/COCc2cc(ccc2OCCN2CCCC2)Nc2nccc(n2)-c2cccc(c2)COC/1` gave a remaining signal of 100% (cell-free assay; 0.1 µM).
The remaining binding of `COc1ccc2[nH]c3c4[nH]c5ccc(OC)cc5c4c4c(c3c2c1)C(=O)NC4=O` is reported as 12% (binding; 1 µM).
The inhibition of `C=CC(=O)N1CCC[C@@H](n2nc(-c3ccc(Oc4ccccc4)cc3)c3c(N)ncnc32)C1` is reported as 10% (enzyme activity; inhibitor; 1 µM).
For `N#Cc1ccc(NC(=O)Nc2ccccc2)cc1`, the remaining binding was 91% (cell-free assay; competition with immobilised ligand; 25 µM).
`C#Cc1cnc(Nc2ccnc(CO)c2)nc1Nc1ccccc1S(C)(=O)=NC#N` (stereo not drawn) has a remaining signal of 38% (cell-free assay; 1 µM).
`CCCCC(=O)Nc1ccc(-c2ccc3ncn(CCC)c(=O)c3c2)cn1` has a remaining binding of 86% (binding; competition with immobilised ligand; 0.5 µM).
For `COc1ccc2oc(-c3ccc4nc(N)oc4c3)c/c(=N\c3ccccc3NC(=O)CCN)c2c1`, the remaining binding was 87% (binding; 1 µM).
With `C[C@H]1CC[C@H](n2c3cnccc3c3cnc(Nc4ccc5c(n4)CCN(C(=O)CO)C5)nc32)CC1` the remaining signal was 93% (cell-free assay; 1 µM).
With `CC#CC(=O)N1CCC[C@H]1c1nc(-c2ccc(C(=O)Nc3ccccn3)cc2)c2c(N)nccn12` the inhibition was 20% (enzyme activity; inhibitor; 1 µM).
